Source: paper PMC2913404 (Neurobiology of disease, 2010)
Positions of bridges follow the written chain, without caps; N, C: chain ends. Residues, ends and D or L forms follow the SMILES beside them. *: point of attachment. Biotin = O=C1N[C@H]2[C@H](CS[C@H]2CCCCC(=O)*)N1

Tests used:
[1] = system: Aβ1–40 peptide (amyloid aggregation); test: Thioflavin T amyloid formation assay, Aβ1–40; type: biochemical; conditions: Aβ1–40 50µM + peptide 50µM, 5 days, 37°C, n=3 (Fig 1C)
In short: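 Aβ1–40 (50 µM; stored frozen in DMSO) was mixed with equimolar test peptide (50 µM) and incubated 5 days at 37°C until amyloid formation saturated. Thioflavin T was then added, and signal was read at 490 nm with excitation at 445 nm.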

[2] = system: Aβ1–40/1–42 in APPswePSEN1(A246E) mouse brain; test: Aβ1–40/1–42 immunostaining of brain; type: in vivo; conditions: for Aβ1–40/42 immunostaining signal, % of control: young, with adjuvant
In short: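 After monthly s.c. streptavidin-peptide conjugate immunization with adjuvant, brains were collected after PBS exsanguination and bisected, then snap-frozen or fixed overnight in 2% paraformaldehyde. Some sagittal sections were pretreated with 90% formic acid for 4 min. Sections were blocked 2 h in 10% goat serum, given rabbit anti-Aβ1–40/42 overnight at 4°C, then Cy3 secondary for 1 h. Eight to twelve sections 80 µm apart were imaged at 10X with a fixed threshold.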

[3] = system: fibrillar Aβ amyloid plaques in APPswePSEN1(A246E) mouse brain; test: Amyloid plaque burden, number and area; type: in vivo
[4] = system: Aβ amyloid species in APPswePSEN1(A246E) cortex; test: Aβ/APP immunoblot of soluble cortex fraction; type: in vivo, mouse; conditions: immunoblot (Fig 3G)
[5] = system: monovalent Aβ1–40 peptide; conditions: ref Kang et al., 2003; cited from earlier work
APPswePSEN1(A246E) mice = test: Morris water maze; type: in vivo, mouse
SDPM1 / SDPM2 peptide = test: Serum antibody titer to SDPM1/SDPM2 after immunization; type: in vivo, mouse; conditions: for SDPM1-specific antibody titer (SDPM1 minus SDPM2 titer): average, SEM, n=7–12 animals (Fig 2A); for antibody titers to SDPM1 and SDPM2: young (5 to 12 months), end of experiment (S2A)
[6] = system: Aβ1–42 peptide (amyloid aggregation); test: Thioflavin T amyloid formation assay, Aβ1–42; type: biochemical; conditions: Aβ1–42 50µM + peptide 50µM, 5 hours, 37°C, n=3 (Fig 1C)
In short: (§1)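 Aβ1–40 or Aβ1–42 (50 µM) was mixed equimolar with peptide (50 µM) at 37°C until amyloid formation saturated: 5 days for Aβ1–40, 5 hours for Aβ1–42. Time courses set the read point. Thioflavin T was then added and read at 490 nm with excitation at 445 nm. Aβ alone served as positive control; peptide alone was read as background.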

Aβ amyloid = test: Serum antibody titer to Aβ amyloid after immunization; type: in vivo, mouse; conditions: for Aβ amyloid antibody titer: young, significant vs Mock (Fig 2C)
[7] = system: amyloid plaques in AD brain; conditions: ref Kang et al., 2003; cited from earlier work
[8] = system: APPswePSEN1(A246E) mouse brain; test: Brain inflammation immunostaining; type: in vivo; conditions: young and old; for reduction of CD68 immunostaining: significant (Fig 5D); for GFAP staining signal: with adjuvant (Fig 5C); for Iba1 staining signal: with adjuvant (Fig 5E)
[9] = system: low molecular weight Aβ amyloid from COS7 cells transfected with APPswe; test: Precipitation from APPswe-transfected COS7 lysates; type: binding, human; conditions: COS7 lysate 1mg; antibody 10µg or biotin-SDPM1 50µg (Fig 1I, S1A)
In short: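 COS7 cells grown in DMEM/10% FCS were transfected at 40% confluence with V5-tagged human APP695, wild type or Swedish. At 48 h cells were lysed in 1% NP40/0.1% SDS/deoxycholate/EDTA buffer with protease inhibitors, sonicated and cleared at 16000g. Lysate (1 mg) was incubated overnight at 4°C with antibody (10 µg) or biotinylated peptide (50 µg), the latter captured on streptavidin agarose. Precipitates were analysed by SDS-PAGE and Aβ immunoblot.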

[10] = Self-aggregation of SDPM1 by Thioflavin T; type: physicochemical; conditions: SDPM1 added alone, over time
[11] = system: monovalent Aβ1–42 peptide; conditions: ref Kang et al., 2003; cited from earlier work
[12] = system: Aβ1–42 in APPswePSEN1(A246E) mouse brain; test: Aβ1–42 brain peptide level; type: in vivo; conditions: with adjuvant
Aβ1–42 peptide = test: Amyloid trapping assay, SDS-PAGE and Aβ1–40/42 immunoblot; type: biochemical; conditions: SDS-PAGE/immunoblot after mixing with Aβ1–42 (Fig 1G, 1H)
In short: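 Aβ1–42 (50 µM) incubated with equimolar test peptide (50 µM) or 1:500 immune serum for 5 h at 37°C. A subset of mixtures was boiled in SDS with reducing agent and run on 10–20% Tris-tricine gels, then transferred to nitrocellulose. Blots were blocked in TBST/5% milk and probed with rabbit anti-Aβ1–40/42 at 1:10,000 in TBST/2.5% milk.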

[13] = system: Aβ1–40 in APPswePSEN1(A246E) mouse brain; test: Aβ1–40 brain peptide level; type: in vivo; conditions: with adjuvant
In short: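 Transgenic mice received monthly subcutaneous injections of biotinylated test peptide (100 µg) conjugated overnight at 4°C to 25 µg streptavidin in TBS, emulsified 1:1 with adjuvant. TiterMax Gold was used first, then Freund's incomplete. Schedules ran 5–12 months (8 injections) or 12–18 months (7). Mock controls got TBS plus adjuvant. Brain Aβ1–40 ELISA was read at 450 nm against peptide standard curves and reported as µg/g wet brain weight.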

[14] = system: Aβ amyloid (Aβ1–40 or Aβ1–42); test: Thioflavin T amyloid formation assay, Aβ form not distinguished; type: biochemical; conditions: peptide 50µM + Aβ1–40 or Aβ1–42 50µM, 37°C, n=3 (Fig 1C)
In short: as §1

[15] = old, in most instances (Fig 3D–F)
[16] = young, in all instances, n=7–12 animals (Fig 3A–C)
[17] = young, soluble and insoluble, cortex, hippocampus (Fig 3A, B)

CC(C)C[C@@H]1NC(=O)[C@H](CCCNC(=N)N)NC(=O)[C@H](Cc2c[nH]c3ccccc23)NC(=O)[C@H](CCCNC(=N)N)NC(=O)CNC(=O)CNC(=O)[C@H](CCCCN)NC(=O)CNC(=O)[C@H](Cc2c[nH]c3ccccc23)NC(=O)[C@H](CC(=O)O)NC(=O)[C@@H](NC(=O)[C@H](CCC(=O)O)NC(=O)[C@H](C)NC(=O)CCCC[C@@H]2SC[C@@H]3NC(=O)N[C@@H]32)CSSC[C@@H](C(=O)NCC(=O)N2CCC[C@H]2C(=O)O)NC(=O)[C@H](C)NC(=O)[C@H](CCC(=O)O)NC(=O)[C@H]([C@@H](C)O)NC(=O)[C@H](CCCCN)NC(=O)CNC(=O)[C@H](CO)NC(=O)[C@H](C)NC(=O)CNC(=O)[C@@H]2CCCN2C(=O)[C@H](Cc2c[nH]c3ccccc23)NC1=O [SDPM1] (Biotin-AECDWGKGGRWRLWPGASGKTEACGP-OH; disulfide 3-24; C-terminus assumed)
inhibition of amyloid aggregation [1]: over 60%
Aβ1–40/42 immunostaining signal, % of control ([2]; cortex): 25±6%
Aβ1–40/42 immunostaining signal, % of control ([2]; hippocampus): 14±3%
Aβ1–40/42 staining signal ([2]; old, with adjuvant (S2C)): also reduced in old mice
Thioflavin S staining of fibrillar amyloid (images) ([3]; hippocampus and cortex (Fig 2D, S3–4), similar with Congo Red (not shown)): dramatically reduced
amyloid plaque burden, plaque number, plaque area, Thioflavin S staining ([3]; old, s.c. once a month with adjuvant, 12 to 18 months (Fig 2E–G, S2B)): highly significant reductions in amyloid plaque burden, plaque number, plaque area, and Thioflavin S staining
high and low MW Aβ amyloid species [4]: large reductions in both high and low MW Aβ amyloid species
binding to monovalent Aβ1–40 peptide [5]: does not bind monovalent Aβ1–40 or Aβ1–42 peptide
escape latency (APPswePSEN1(A246E) mice; old (12 to 18 mo), with adjuvant (Fig 4D)): no improvement
probe test (APPswePSEN1(A246E) mice; old (12 to 18 mo), with adjuvant (Fig 4E)): no improvement
probe test, time in platform quadrant (APPswePSEN1(A246E) mice; young (5 to 12 mo), with adjuvant (Fig 4B)): improved significantly compared to controls, spending almost the same amount of time in the appropriate quadrant as WT animals
SDPM1-specific antibody titer (SDPM1 minus SDPM2 titer) (SDPM1 / SDPM2 peptide; old (12 to 18 months), with adjuvant): 29 ± 6 µg/mL
predominant antibody subtype (SDPM1 / SDPM2 peptide; with adjuvant, young and old (Fig 2B)): IgG1
antibody titers to SDPM1 and SDPM2 (SDPM1 / SDPM2 peptide; without adjuvant): 2 to 15 µg/mL
antibody titers to SDPM1 and SDPM2 vs without adjuvant (SDPM1 / SDPM2 peptide; young, with adjuvant (S2A)): increased titers to SDPM1 and SDPM2
SDPM1 titers relative to SDPM2 titers (SDPM1 / SDPM2 peptide; young, without adjuvant (S2A)): increased SDPM1 titers relative to SDPM2
SDPM1-specific antibody titer (SDPM1 minus SDPM2 titer) (SDPM1 / SDPM2 peptide; young, without adjuvant): 5 ± 1 µg/mL
inhibition of amyloid aggregation [6]: over 60%
Aβ amyloid (Aβ1–40/42) antibody titer (Aβ amyloid; old, with adjuvant, Mock 11±6µg/mL, did not reach statistical significance (Fig 2C)): 23 ± 7 µg/mL
Aβ amyloid antibody titer (Aβ amyloid; with adjuvant, Mock 5±2µg/mL): 21 ± 7 µg/mL
Aβ amyloid antibody titer (Aβ amyloid; without adjuvant, Mock 1±1 µg/mL): 5 ± 1 µg/mL
binding to amyloid plaques in AD brain [7]: most efficacious in binding amyloid plaques in AD brain
reduction of CD68 immunostaining ([8]; cortex, with adjuvant): ≥ 50%
reduction of CD68 immunostaining ([8]; hippocampus, with adjuvant): ≥ 50%
GFAP staining signal [8]: no significant changes
Iba1 staining signal [8]: no significant changes
CD3, CD4, CD8, B220 brain parenchymal staining ([8]; with adjuvant, not shown): no evidence for brain parenchymal staining
precipitation of low MW Aβ amyloid from APPswe cells [9]: tetramer Aβ amyloid precipitated from APPswe-transfected cells
Thioflavin T signal of peptide alone (amyloid self-formation) [10]: did not lead to development of increased Thioflavin T signal over time
binding to monovalent Aβ1–42 peptide [11]: does not bind monovalent Aβ1–40 or Aβ1–42 peptide
reduction in Aβ1–42 peptide level [12, 15]: greater than 50%
reduction in Aβ1–42 peptide level ([12]; old, insoluble fraction, cortex (Fig 3D)): 65–75%
reduction in Aβ1–42 peptide level ([12]; old, insoluble fraction, hippocampus (Fig 3E)): 65–75%
reduction in Aβ1–42 peptide level [12, 16]: greater than 50%
Aβ1–42 brain level, significance of reduction [12, 17]: significant reduction in both soluble and insoluble Aβ1–40 and Aβ1–42
effect on high MW Aβ aggregate formation (Aβ1–42 peptide): reduced formation of high molecular weight (MW) Aβ aggregates
size of trapped Aβ forms (trimers and tetramers) (Aβ1–42 peptide): 12–16 kDa
reduction in Aβ1–40 peptide level [13, 15]: greater than 50%
Aβ1–40 cerebellum level ([13]; young, cerebellum (Fig 3C)): significantly reduced
reduction in Aβ1–40 peptide level [13, 16]: greater than 50%
Aβ1–40 brain level, significance of reduction [13, 17]: significant reduction in both soluble and insoluble Aβ1–40 and Aβ1–42

DWGKGGRWRLWPGASGKTEA [SDPM2]
Aβ staining levels vs mock-immunized ([2]; S2C): not significantly reduced, though it trended downward compared to mock-immunized animals
SDPM1-specific antibody titers (SDPM1 / SDPM2 peptide; any condition (Fig 2A)): never showed SDPM1-specific antibody titers under any conditions
antibody titers to SDPM1 and SDPM2 (SDPM1 / SDPM2 peptide; without adjuvant): 2 to 15 µg/mL
GFAP staining signal [8]: no significant changes
Iba1 staining signal [8]: no significant changes
Thioflavin T signal decrease [14]: no significant decrease in Thioflavin T signal
effect on high MW Aβ aggregate formation (Aβ1–42 peptide): had no effect on Aβ amyloid formation in vitro
